ChEMBL document CHEMBL1158986, “New antimicrobial filicinic acid derivatives from Hypericum drummondii” (1991)
Values after ≈ are worked out from the molar mass of the structure shown. One block for each molecule: values may come before it.

How the values were obtained:
Type in all cases: functional
Bacillus subtilis = test: Antimicrobial activity against Bacillus subtilis after 24 hrs by twofold serial broth dilution technique
Procedure, shortened: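 B. subtilis (ATCC 6633) cultured in eugon broth. MIC by twofold serial broth dilution, compounds tested over 0.20–100 μg/ml. Tubes incubated at 30°, read after 24 h. MIC taken as the lowest concentration inhibiting growth. Streptomycin sulfate as standard control.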

Staphylococcus aureus = test: Antimicrobial activity against Staphylococcus aureus after 24 hrs by twofold serial broth dilution technique
Procedure, shortened: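 S. aureus (ATCC 6538) cultured in eugon broth. Twofold serial broth dilution covering 0.20–100 μg/ml. Incubation at 37° for 24 h. MIC is the lowest concentration with no growth. Streptomycin sulfate served as standard control.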

[1] = system: Mycolicibacterium smegmatis; test: Antimicrobial activity against Mycobacterium smegmatis after 48 hrs by twofold serial broth dilution technique
Procedure, shortened: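 Mycobacterium smegmatis (ATCC 607) grown in eugon broth. Twofold serial broth dilution from 0.20 to 100 μg/ml, tubes kept at 37°, MIC read after 48 h as the lowest concentration preventing growth. Streptomycin sulfate included as standard control.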

MIC (Bacillus subtilis): 0.2 µg/mL (≈ 0.403 µM)
MIC (Staphylococcus aureus): 0.78 µg/mL (≈ 1.57 µM)
MIC [1]: 1.56 µg/mL (≈ 3.14 µM)
Structure (SMILES): CC(=O)C1=C(O)C(C)(CC=C(C)C)C(O)=C(Cc2c(O)c(C(C)=O)c(O)c3c2OC(C)(C)C=C3)C1=O (stereo not given) [ISODRUMMONDIN D]

MIC (Bacillus subtilis): 0.78 µg/mL (≈ 1.34 µM)
MIC (Staphylococcus aureus): 12.5 µg/mL (≈ 21.5 µM)
MIC [1]: 1.56 µg/mL (≈ 2.68 µM)
Structure (SMILES): CN[C@@H]1[C@H](O[C@H]2[C@H](O[C@H]3[C@H](O)[C@@H](O)[C@H](N=C(N)N)[C@@H](O)[C@@H]3N=C(N)N)O[C@@H](C)[C@]2(O)C=O)O[C@@H](CO)[C@H](O)[C@H]1O [STREPTOMYCIN]

Second part, the molecule before the results:

Structure (SMILES): CC(=O)C1=C(O)C(C)(CC=C(C)C)C(O)=C(Cc2c(O)c3c(c(C(C)=O)c2O)OC(C)(C)C=C3)C1=O (stereo not given) [DRUMMONDIN D]
MIC (Bacillus subtilis): 0.39 µg/mL (≈ 0.785 µM)
MIC (Staphylococcus aureus): 0.78 µg/mL (≈ 1.57 µM)
MIC [1]: 1.56 µg/mL (≈ 3.14 µM)

Structure (SMILES): CC(=O)C1=C(O)C(C)(CC=C(C)C)C(O)=C(Cc2c(OCC=C(C)C)cc(O)c(C(C)=O)c2O)C1=O (stereo not given) [DRUMMONDIN E]
MIC (Bacillus subtilis): 0.2 µg/mL (≈ 0.401 µM)
MIC (Staphylococcus aureus): 0.39 µg/mL (≈ 0.782 µM)
MIC [1]: 3.12 µg/mL (≈ 6.26 µM)

Structure (SMILES): CC(=O)C1=C(O)C(C)(CC=C(C)C)C(O)=C(Cc2c(O)c(CC=C(C)C)c(O)c(C(C)=O)c2O)C1=O (stereo not given) [DRUMMONDIN F]
MIC (Bacillus subtilis): 0.78 µg/mL (≈ 1.56 µM)
MIC (Staphylococcus aureus): 0.78 µg/mL (≈ 1.56 µM)
MIC [1]: 1.56 µg/mL (≈ 3.13 µM)
